In the RNAGym collection of RNA variant scans (doi:10.1126/science.aae0568):
This sample holds only a part of the variants without activity.

B1: tRNA (parent)
chain: GUUCCGUUGGCGUAAUGGUAACGCGUCUCCCUCCUAAGGAGAAGACUGCGGGUUCGAGUCCCGUACGGAACG

Variants of: B1
Assay: yeast fitness relative to wild type (ratio to wild type); higher = fitter; tRNA-Arg(CCU), competitive growth, 37 C, YPD
How it was run: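 Variants of the tRNA-Arg(CCU) gene were chemically synthesised with a 3% per-site mutation rate across 69 sites and placed at the native genomic locus in Saccharomyces cerevisiae. Six parallel replicates of the pooled strains were competed in YPD at 37°C for 24 hours, and gene amplicons from the start and end populations were read by 100-nucleotide paired-end sequencing. Darwinian fitness relative to wild type was derived from changes in genotype frequencies. Genotypes required ≥ 100 starting reads, and estimates < 0.5 were set to 0.5.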

Row | Variant | yeast fitness
1 | GUUCCGUUGGCGUAAUGGUAACGCGUCUCCCUCCUAAGGAGAGGCCUGGGGGUUCGAGUCCCGUACGGAACG | 0.532
2 | GUUCCGUUGGCGUAAUGGUAACGCGUCUCCCUCCUAAGGAGAGGUCUGCGGGUUCGAGUCCCGUACUGAACG | 0.682
3 | GUUCCGUUGGCGUAAUGGUAACGCGUCUCCCUCCUAAGGAGAGGUCUGCGGGUUCGAGUCCCGUACGGAACG | 1.01
4 | GUUCCGUUGGCGUAAUGGUAACGCGUCUCCCUCCUAAGGAGAGGCCUGCGGGUUCGAGUCCCGUACGGAACG | 0.901
5 | GUUCCGUUGGCGUAAUGGUAACGCGUCUCCCUCCUAAGGAGAGGGCUGCGGGUUCGAGUCCCGUACGGAACG | 0.745
6 | GUUCCGUUGGCGUAAUGGUAACGCGUCUCCCUCCUAAGGAGAGGACUGCGGGUUCGAGUCCGGUACGGAACG | 0.752
7 | GUUCCGUUGGCGUAAUGGUAACGCGUCUCCCUCCUAAGGAGAGGACUGCGGGUUCGAGUCCAGUACGGAACG | 0.72
8 | GUUCCGUUGGCGUAAUGGUAACGCGUCUCCCUCCUAAGGAGACGACUGCGGGCUCGAGUCCCGUAUGGACCG | ≤ 0.5
9 | GUUCCGUUGGCGUAAUGGUAACGCGUCUCCCUCCUAAGGAGAGGUCCGCGGGUUCGAGUCCCAUACGGAACG | ≤ 0.5
10 | GUUCCGUUGGCGUAAUGGUAACGCGUCUCCCUCCUAAGGAGAGGACUGCGGGUUCGAGUUCUGUACGGAACG | 0.536
11 | GUUCCGUUGGCGUAAUGGUAACGCGUCUCCCUCCUAAGGAGAGGAUUGCGGGUUCGAGUCCCGUACGGAGCG | 1.04
12 | GUUCCGUUGGCGUAAUGGUAACGCGUCUCCCUCCUAAGGAGACGACUGCGGGACCGAGUCCCGUACGGAACG | 0.583
13 | GUUCCGUUGGCGUAAUGGUAACGCGUCUCCCUCCUAAGGAGAGGACUGCGGGUUCGAGUCGUGUACGGAACG | ≤ 0.5
14 | GUUCCGUUGGCGUAAUGGUAACGCGUCUCCCUCCUAAGGAGAGGACUGCGGGUUGGAGUCCCGUACGGAACG | 0.684
15 | GUUCCGUUGGCGUAAUGGUAACGCGUCUCCCUCCUAAGGAGAGGACUGAGGGUUCGAGUCCCGUACGGAACG | 0.574
16 | GUUCCGUUGGCGUAAUGGUAACGCGUCUCCCUCCUAAGGAGAGGACUGGGGGUUCGAGUCCCGUACGGAACG | 0.732
17 | GUUCCGUUGGCGUAAUGGUAACGCGUCUCCCUCCUAAGGAGAGGACUGCGGGUUCGCGUGCCGUACGGAACG | ≤ 0.5
18 | GUUCCGUUGGCGUAAUGGUAACGCGUCUCCCUCCUAAGGAGAGGUUUGCGGGUUCGAGUCCCGUACGGAUCG | ≤ 0.5
19 | GUUCCGUUGGCGUAAUGGUAACGCGUCUCCCUCCUAAGGAGACGACUGCGGGUUCGAGUCCCGCACGGAACG | 0.997

Row | Variant | yeast fitness
20 | GUUCCGUUGGCGUAAUGGUAACGCGUCUCCCUCCUAAGGAGAGGACUGCGGGUUCGAGUCCCGUACGGUACG | 1.04
21 | GUUCCGUUGGCGUAAUGGUAACGCGUCUCCCUCCUAAGGAGAGGAGUGCGGGCUCCAGUCCCGUACGGAACG | ≤ 0.5
22 | GUUCCGUUGGCGUAAUGGUAACGCGUCUCCCUCCUAAGGAGAGGAUUGCGGGUUCGAGUGCCGUACGUAACG | 0.567
23 | GUUCCGUUGGCGUAAUGGUAACGCGUCUCCCUCCUAAGGAGAGGUCUACGGGUUCGAGUCCCGUACGGAACG | 0.658
24 | GUUCCGUUGGCGUAAUGGUAACGCGUCUCCCUCCUAAGGAGAGGACUGCGGGUUCGAGUCCCGUUCGGAACG | 0.899
25 | GUUCCGUUGGCGUAAUGGUAACGCGUCUCCCUCCUAAGGAGAGGACUGCGGGUUCGAGUCCCGUGCGGAACG | 1.08
26 | GUUCCGUUGGCGUAAUGGUAACGCGUCUCCCUCCUAAGGAGAGGACUGUGGGUUCGAGUCCCGUACGGCACG | 0.6
27 | GUUCCGUUGGCGUAAUGGUAACGCGUCUCCCUCCUAAGGAGAGGACUGCGGGUUCGCAUCCCGUUCGGAACG | ≤ 0.5
28 | GUUCCGUUGGCGUAAUGGUAACGCGUCUCCCUCCUAAGGAGAGGACUGCGGGUUCGAGUUCCGUGCGGAACG | 0.535
29 | GUUCCGUUGGCGUAAUGGUAACGCGUCUCCCUCCUAAGGAGAGGACUGUGGGUUCGCGUCCCGUUCGGAACG | ≤ 0.5
30 | GUUCCGUUGGCGUAAUGGUAACGCGUCUCCCUCCUAAGGAGAGGACUGCGGGUUCGAGUCCCGUACGGAACG | 0.991
31 | GUUCCGUUGGCGUAAUGGUAACGCGUCUCCCUCCUAAGGAGAGGACUGCGGGUUCGUAUCCCGUACGGAACG | 0.531
32 | GUUCCGUUGGCGUAAUGGUAACGCGUCUCCCUCCUAAGGAGAGGACUGCGGGUUAGAGUCCCGUACGGUACG | 0.633
33 | GUUCCGUUGGCGUAAUGGUAACGCGUCUCCCUCCUAAGGAGACGACUGCGGGUACGGGUCCCGUACGGAACG | ≤ 0.5
34 | GUUCCGUUGGCGUAAUGGUAACGCGUCUCCCUCCUAAGGAGAGGACUGCGGGUUCGAGUCACGUACGGAACG | 0.616
35 | GUUCCGUUGGCGUAAUGGUAACGCGUCUCCCUCCUAAGGAGAGGACUGCGGGUUCGUGUCCCGUACGGAACG | 0.623
36 | GUUCCGUUGGCGUAAUGGUAACGCGUCUCCCUCCUAAGGAGAGGACUGCGGGUUUGAGUCACGUACGGAACG | ≤ 0.5
37 | GUUCCGUUGGCGUAAUGGUAACGCGUCUCCCUCCUAAGGAGAGGACUGCGGGUUCGAGUUCUGUACAGACCG | 0.576
38 | GUUCCGUUGGCGUAAUGGUAACGCGUCUCCCUCCUAAGGAGAGGUCUGCGGGUUCGAGUCCCGUACGGUACG | 0.771
